Published values pooled from the literature.
Compare with care: the assays were run in different laboratories.
CA9: Carbonic anhydrase 9 (CA9, Homo sapiens, UniProt Q16790)
PADI4: Protein-arginine deiminase type-4 (PADI4, Homo sapiens, UniProt Q9UM07)
MAOB: Amine oxidase [flavin-containing] B (MAOB, Homo sapiens, UniProt P27338)
HRH1: Histamine H1 receptor (HRH1, Homo sapiens, UniProt P35367)
PKN1: Serine/threonine-protein kinase N1 (PKN1, Homo sapiens, UniProt Q16512)
GRM1: Metabotropic glutamate receptor 1 (GRM1, Homo sapiens, UniProt Q13255)

| Compound | target | assay | test system | setting | endpoint | result |
| --- | --- | --- | --- | --- | --- | --- |
| CCOC(=O)C1CSc2[nH]c(=O)sc2C1c1cn(-c2ccccc2)nc1-c1ccc(C)cc1 (stereo not shown) | CA9 | enzyme activity, inhibitor |  | 10 µM | inhibition | 76.9% |
| N=C(CCl)NCCC[C@H](NC(=O)c1ccccc1C(=O)O)c1nn[nH]n1 | PADI4 | enzyme activity, inhibitor |  |  | kinact/KI | 2660 M⁻¹ s⁻¹ |
| CCOC(=O)C1CSc2[nH]c(=O)sc2C1c1cn(-c2ccccc2)nc1-c1ccc(OC)cc1 (stereo not shown) | CA9 | enzyme activity, inhibitor |  | 10 µM | inhibition | 84.9% |
| COc1cc2c(CCNC(C)=O)c[nH]c2cc1O | Sulfotransferase 1A1 (SULT1A1, Homo sapiens, UniProt P50225) | enzyme activity, substrate |  | pH 7 | Km | 8.2 µM |
| O=C(Nc1ccc(C(F)(F)F)cc1)c1cc2ccccc2cc1O | MAOB | enzyme activity, inhibitor |  | 1 µM, 20 min | inhibition | 67% |
| N=C(CF)NCCC[C@H](NC(=O)c1ccccc1C(=O)O)c1nn[nH]n1 | PADI4 | enzyme activity, inhibitor |  |  | kinact/KI | 780 M⁻¹ s⁻¹ |
| CN1CCC(=C2c3ccccc3CCc3ccccc32)CC1 | HRH1 | binding |  |  | koff | 8.33e-05 s⁻¹ |
| COc1cc2ncnc(Nc3ccc(F)c(Cl)c3)c2cc1NC(=O)/C=C/CN1CCCCC1 | PKN1 | enzyme activity, inhibitor |  | 1 µM | activity vs control | 87% |
| CC(C)(O)[C@H]1CC[C@H](Nc2ccc3ncc(-c4cccc(C(F)(F)F)c4)n3n2)CC1 | Receptor-interacting serine/threonine-protein kinase 3 (RIPK3, Homo sapiens, UniProt Q9Y572) | enzyme activity, inhibitor |  | 1 µM | remaining activity | 80.6% |
| CCOC(=O)C1CSc2[nH]c(=O)sc2C1c1cn(-c2ccccc2)nc1-c1ccccc1 (stereo not shown) | CA9 | enzyme activity, inhibitor |  | 10 nM | inhibition | 15.6% |
| Cn1c(=O)n(-c2ccc(C(C)(C)C#N)cc2)c2c3cc(-c4cnc5ccccc5c4)ccc3ncc21 | PKN1 | enzyme activity, inhibitor |  | 1 µM | activity vs control | 84% |
| CCOC(=O)C1CSc2[nH]c(=O)sc2C1c1cn(-c2ccccc2)nc1-c1ccc(Br)cc1 (stereo not shown) | CA9 | enzyme activity, inhibitor |  | 1 µM | inhibition | 61% |
| O=C(c1ccc(Cl)cc1)N(Cc1ccccc1)C1CCCCC1 | Endothelin receptor type B (EDNRB, Homo sapiens, UniProt P24530) | cell-free assay |  | 10 µM | inhibition | 3.4% |
| O=C(Nc1ccc([N+](=O)[O-])cc1Cl)c1ccc2c(c1)OCO2 | MAOB | enzyme activity, inhibitor |  | 1 µM, 20 min | inhibition | 62% |
| Cc1ccc(-c2nn(-c3ccccc3)cc2C2c3sc(=O)[nH]c3SC3C(=O)N(c4ccccc4)C(=O)C32)cc1 (stereo not shown) | CA9 | enzyme activity, inhibitor |  | 0.1 µM | inhibition | 39% |
| CN1CCN(C2c3ccccc3C=Cc3ccccc32)CC1 | HRH1 | binding |  |  | koff | 0.000583 s⁻¹ |
| N=C(N)NCCC[C@H](NC(=O)[C@H](Cc1ccccc1)NC(=O)[C@@H](N)Cc1c[nH]cn1)C(=O)N[C@@H](Cc1c[nH]c2ccccc12)C(=O)O | Melanocortin receptor 5 (Mus musculus, UniProt P41149) | cAMP, agonist | HEK293 |  | Emax | 85% |
| O=C(Nc1ccc(N2C(=O)c3ccccc3C2=O)c(Cl)c1)c1ncccc1O | GRM1 | calcium signal, positive allosteric modulator | T-REx-293 |  | Emax | 106% |
| CC(C)(C)n1nnc([C@H](CCCNC(=N)CCl)NC(=O)c2ccccc2)n1 | PADI4 | enzyme activity, inhibitor |  |  | kinact/KI | 11.8 M⁻¹ s⁻¹ |
| O=C(Nc1ccc(N2C(=O)c3ccccc3C2=O)c(Cl)c1)c1ncccc1Cl | GRM1 | calcium signal, positive allosteric modulator | T-REx-293 |  | Emax | 102% |
| CN1CCC(=C2c3ccccc3CCc3cccnc32)CC1 | HRH1 | binding |  |  | kon | 533000 M⁻¹ s⁻¹ |
| Cl.Cl.c1cc(-c2cnn3cc(-c4ccc(OCCN5CCCCC5)cc4)cnc23)ccn1 | PKN1 | enzyme activity, inhibitor |  | 1 µM | activity vs control | 32% |

| Compound | target | assay | test system | setting | endpoint | result |
| --- | --- | --- | --- | --- | --- | --- |
| COc1cc([N+](=O)[O-])ccc1NC(=O)c1ccccc1O | MAOB | enzyme activity, inhibitor |  | 1 µM, 20 min | inhibition | 7% |
| NNCCc1ccc(NC(=O)CCCc2ccccc2)cc1 | MAOB | enzyme activity, inhibitor |  |  | KI (inactivation) | 6.5 µM |
| N=C(CF)NCCC[C@H](NC(=O)c1ccc(-c2ccccc2)cc1)c1nn[nH]n1 | PADI4 | enzyme activity, inhibitor |  |  | kinact/KI | 3.5 M⁻¹ s⁻¹ |
| CN1CCC(=C(c2ccccc2)c2ccccc2)CC1 | HRH1 | binding |  |  | koff | 0.00583 s⁻¹ |
| S=C(NCc1ccc2c(c1)OCO2)N1CCN(c2ncnc3c2oc2ccccc23)CC1 | PKN1 | enzyme activity, inhibitor |  | 1 µM | activity vs control | 98% |
| O=C1NC(=S)C(=Cc2cn(-c3ccccc3)nc2-c2ccc(Br)cc2)S1 | CA9 | enzyme activity, inhibitor |  | 10 nM | inhibition | 12% |
| CN(C)c1ccc(-c2nc3ncc(Cl)c(N4CCN(CC(=O)Nc5nccs5)CC4)c3[nH]2)cc1 | PKN1 | enzyme activity, inhibitor |  | 1 µM | activity vs control | 32% |
| O=C(Nc1ccc([N+](=O)[O-])cc1)c1cc(Cl)ccc1O | MAOB | enzyme activity, inhibitor |  | 1 µM, 20 min | inhibition | 66% |
| CN1CCC(C2c3ccccc3CCc3ccccc32)CC1 | HRH1 | binding |  |  | koff | 0.000475 s⁻¹ |
| O=C(Nc1ccccc1)c1ccccc1O | MAOB | enzyme activity, inhibitor |  | 1 µM, 20 min | inhibition | 5% |
| COc1cc(N2CCOCC2)ccc1NC(=O)c1csc(-c2cccnc2)n1 | PKN1 | enzyme activity, inhibitor |  | 1 µM | activity vs control | 87% |
| O=C(Nc1ccc([N+](=O)[O-])cc1C(F)(F)F)c1cc(Cl)ccc1O | MAOB | enzyme activity, inhibitor |  | 1 µM, 20 min | inhibition | 30% |
| CC(C)(C)n1nnc([C@H](CCCNC(=N)CF)NC(=O)c2ccccc2C(=O)O)n1 | PADI4 | enzyme activity, inhibitor |  |  | kinact/KI | 432 M⁻¹ s⁻¹ |
| Cc1c(Cn2c(C)nc3c(C(=O)O)cc(N4CCOCC4)cc32)cccc1C(F)(F)F | PKN1 | enzyme activity, inhibitor |  | 1 µM | activity vs control | 88% |
| COc1cc(NC(C)=O)c(Cl)cc1C(=O)Nc1nccs1 | Beta-1 adrenergic receptor (ADRB1, Homo sapiens, UniProt P08588) | cell-free assay |  | 10 µM | inhibition | 2.5% |
| CO[C@H]1C[C@@H]2CC[C@@H](C)[C@@](O)(O2)C(=O)C(=O)N2CCCC[C@H]2C(=O)O[C@H]([C@H](C)C[C@@H]2CC[C@@H](OP(C)(C)=O)[C@H](OC)C2)CC(=O)[C@H](C)/C=C(\C)[C@@H](O)[C@@H](OC)C(=O)[C@H](C)C[C@H](C)/C=C/C=C/C=C/1C | PKN1 | enzyme activity, inhibitor |  | 1 µM | activity vs control | 104% |
| CN(C)C1CCN(CC#Cc2nn(C3CCCC3)c3nc(NCc4ccccc4)ncc23)C1 (stereo not shown) | Tyrosine-protein kinase HCK (HCK, Homo sapiens, UniProt P08631) | enzyme activity, inhibitor, FRET |  | 0.1 µM | inhibition | 2% |
| O=C(Nc1cccc(Cl)c1)c1ccc([N+](=O)[O-])cc1Cl | MAOB | enzyme activity, inhibitor |  | 1 µM, 20 min | inhibition | 36% |
| CN(C)CCOC1c2ccccc2CCc2ccccc21 | HRH1 | binding |  |  | koff | 0.00215 s⁻¹ |
| O=C(Nc1ccc([N+](=O)[O-])cc1Cl)c1ccccc1O | MAOB | enzyme activity, inhibitor |  | 1 µM, 20 min | inhibition | 14% |
| N=C(CF)NCCC[C@H](NC(=O)c1ccccc1)c1nn[nH]n1 | PADI4 | enzyme activity, inhibitor |  |  | kinact/KI | 67.5 M⁻¹ s⁻¹ |
